Measurements from different studies.
Compare with care: the assays were run in different laboratories.
Target: Platelet-derived growth factor receptor alpha (PDGFRA, Homo sapiens, UniProt P16234)

CN(C)c1nccc(-c2cnn3ncccc23)n1  remaining binding (binding; 1 µM): 100%
O=C(c1ccc(Nc2ncc(Cl)c(-c3ccc(Cl)s3)n2)cc1)N1CCC(N2CCCC2)CC1  remaining binding (binding; competition with immobilised ligand; 1 µM): 3.4%
Cc1cc(C)c(-n2ccn3nc(-c4cccnc4)cc23)cc1NC(=O)c1cc(C#N)cc(S(F)(F)(F)(F)F)c1  remaining binding (cell-free assay; competition with immobilised ligand; 0.1 µM): 67.4%
COc1ncc2cc3ccccc3nc2c1C#N  remaining binding (cell-free assay; competition with immobilised ligand; 5 µM): 83%
COc1ccnn2ncc(-c3ccnc(N(C)C)n3)c12  remaining binding (binding; 1 µM): 74%
CCOCCn1cc(C(=O)Nc2ccc(-n3nc(-c4cccnc4)cc3C(F)(F)F)cn2)ccc1=O  remaining binding (cell-free assay; competition with immobilised ligand; 1 µM): 68%
CCN1CCN(Cc2ccc(C(=O)Nc3ccc(C)c(Oc4ccc5c(c4)CC(=O)N5)c3)cc2C(F)(F)F)CC1  remaining binding (binding; competition with immobilised ligand; 1 µM): 100%
c1cncc(-c2cccc(Nc3nccc(NC4CCCCC4)n3)c2)c1  remaining binding (binding; competition with immobilised ligand; 10 µM): 11%
N[C@@H]1CCN(c2nccc(-c3cnn4ncccc34)n2)C1  remaining binding (binding; 1 µM): 100%
O=C(Nc1c[nH]nc1C(=O)NC1CCNCC1)c1cc(F)cc(F)c1  remaining binding (binding; competition with immobilised ligand; 1 µM): 83%
O=C(NCCCN1CCOCC1)c1ccc(Nc2ncc(Cl)c(-c3ccc(Cl)s3)n2)cc1  remaining binding (binding; competition with immobilised ligand; 1 µM): 10%
COC(=O)Nc1nc2ccc(C(=O)c3ccccc3)cc2[nH]1  remaining binding (cell-free assay; competition with immobilised ligand; 10 µM): 7.8%
CN(c1nccc(-c2cnn3ncccc23)n1)C1CC1  remaining binding (binding; 1 µM): 100%
Cn1cc(Cl)c2c(Oc3c(F)cc(Nc4cc(Cl)nc(N)n4)cc3F)ccnc21  remaining binding (cell-free assay; competition with immobilised ligand; 0.1 µM): 98%
CN(CCCC(F)(F)F)c1nccc(-c2cnn3ncccc23)n1  remaining binding (binding; 1 µM): 100%
CNCc1ccccc1-c1csc([C@H](C)Nc2nc(C)nc3cc(OC)c(OC)cc23)c1  remaining binding (cell-free assay; competition with immobilised ligand; 1 µM): 92%
CN(C)c1nccc(-c2cnc3ncccn23)n1  remaining binding (binding; 1 µM): 78%
CC(C)(O)c1cncc(-c2nc3ccc(F)cc3n2C2CC2)c1  remaining binding (cell-free assay; competition with immobilised ligand; 1 µM): 100%
C[C@@H]1CN(c2ccc3ncc(-c4ccc5[nH]nc(C6CC6)c5c4)n3n2)C[C@H](C)O1  remaining binding (binding; competition with immobilised ligand; 50 nM): 81%
C[C@H](c1cccc(C#N)c1)n1cc(Cl)cc(C(N)=O)c1=N  remaining binding (cell-free assay; competition with immobilised ligand; 1 µM): 94%
C[C@@H]1CCN(c2nccc(-c3cnn4ncccc34)n2)C1  remaining binding (binding; 1 µM): 81%
CCS(=O)(=O)c1cc2cc(C[C@@](O)(CC(C)(C)c3ccc(F)cc3C(N)=O)C(F)(F)F)[nH]c2cn1  remaining binding (cell-free assay; competition with immobilised ligand; 1 µM): 99%
CNC(=O)[C@@H]1CC[C@@H](n2c(-c3ccc4cnccc4c3)nc3ccc(C(=O)NCc4cccc(C(N)=O)c4)cc32)C1  remaining binding (binding; competition with immobilised ligand; 1 µM): 100%
CS(=O)(=O)c1cc(C2(NC(=O)c3cncc4c3cnn4-c3ccc(F)cc3)CC2)ccn1  remaining binding (cell-free assay; competition with immobilised ligand; 1 µM): 90%
O=C(c1ccc(Nc2nccc(-c3cc4ccccc4s3)n2)cc1)N1CCC(N2CCCC2)CC1  remaining binding (binding; competition with immobilised ligand; 1 µM): 52%
